According to ChEMBL document CHEMBL1141608, “Azaterphenyl diamidines as antileishmanial agents” (Bioorg Med Chem Lett, 2008):
Calls of active or inactive are those of the source. The calls are words filed in the database; no cut-off is given here.

How the values were obtained:
[1] = tested on: Leishmania donovani; test: Antileishmanial activity against Leishmania donovani axenic amastigotes; type: functional, organism-based
How it was run: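 Axenic L. donovani amastigotes; IC50 is the mean of at least two independent assays.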

[2] = tested on: L6; test: Cytotoxicity against rat L6 cells; type: cell-based
[3] = tested on: Leishmania amazonensis; test: Antileishmanial activity against Leishmania amazonensis in mouse J774 cells
[4] = tested on: Leishmania amazonensis; test: Antileishmanial activity against Leishmania amazonensis in mouse J774 cells at <5 uM
[5] = tested on: J774; test: Cytotoxicity against mouse J774 cells; type: cell-based
[6] = Binding affinity to poly(dA-dT)2 assessed as melting temperature
[7] = tested on: Leishmania donovani; test: Induction of mitochondrial dilation in Leishmania donovani axenic amastigotes at […] after 24 hrs; type: functional, organism-based
[8] = tested on: Leishmania donovani; test: Induction of kinetoplast disintegration in Leishmania donovani axenic amastigotes at […] after 24 hrs; type: functional, organism-based

Row | IC50 [1] | Compound | IC50 [2] | further results
1 | 6800 nM | N=C(N)c1ccc(-c2ccc(-c3ccc(C(=N)N)cn3)cn2)cc1 | 28000 nM | 
2 | 510 nM | N=C(N)c1ccc(-c2ccc(-c3ccc(C(=N)N)nc3)cn2)cc1 | 20000 nM | 
3 | 84 nM | N=C(N)c1ccc(-c2ccc(-c3ccc(C(=N)N)nc3)cc2)cc1 | 2800 nM | 
4 |  | C[C@@H]1[C@H](O)[C@@H](C)/C=C/C=C/C=C/C=C/C=C/C=C/C=C/[C@H](O[C@@H]2O[C@H](C)[C@@H](O)[C@H](N)[C@@H]2O)C[C@@H]2O[C@](O)(C[C@@H](O)C[C@@H](O)[C@H](O)CC[C@@H](O)C[C@@H](O)CC(=O)O[C@H]1C)C[C@H](O)[C@H]2C(=O)O (stereo in doubt) [AMPHOTERICIN B] |  | IC50 [3]: 46 nM
5 | 560 nM | N=C(N)c1ccc(-c2cnc(-c3ccc(C(=N)N)cc3)cn2)cc1 | 43000 nM | 
6 | 2600 nM | N=C(N)c1ccc(-c2ccc(-c3cnc(C(=N)N)nc3)cn2)cc1 | 6400 nM | 
7 | 200 nM | N=C(N)c1ccc(-c2ccc(-c3cnc(C(=N)N)nc3)cc2)cc1 | 4700 nM | 
8 | 820 nM | N=C(N)c1ccc(-c2ccc(-c3ccc(C(=N)N)cc3)nc2)cc1 | 50000 nM | 
9 | 63 nM | N=C(N)c1ccc(-c2ccc(-c3ccc(C(=N)N)nc3)cc2)cn1 | 1200 nM | Activity [4]: inactive; Activity [5]: Toxic
10 | 340 nM | N=C(N)c1ccc(-c2ccc(-c3ccc(C(=N)N)cc3)c(F)c2)cc1 | 6400 nM | ΔTm [6]: 15.1 °C
11 | 16000 nM | N=C(N)c1ccc(-c2ccc(-c3cnc(C(=N)N)cn3)cn2)cc1 | 93000 nM | 
12 | 270 nM | N=C(N)c1ccc(-c2ccc(-c3ccc(C(=N)N)cc3)cc2)cc1 | 22000 nM | Activity [7]: Active; Activity [4]: inactive; Activity [5]: Toxic; Activity [8]: Active
13 | > 100000 nM | N=C(N)c1ccc(-c2ccc(-c3ccc(C(=N)N)cn3)cc2)nc1 |  | 
14 | 1700 nM | N=C(N)c1ncc(-c2ccc(-c3cnc(C(=N)N)nc3)cc2)cn1 | 2200 nM | 
15 | 720 nM | N=C(N)c1ccc(-c2ccc(-c3ccc(C(=N)N)cc3)nn2)cc1 | 31000 nM | 
16 | 1800 nM | N=C(N)c1ccc(-c2cnc(-c3ccc(C(=N)N)nc3)nc2)cn1 | 5300 nM | ΔTm [6]: 6.8 °C
17 | 1400 nM | N=C(N)c1ccc(-c2ccc(-c3ccc(C(=N)N)cn3)cc2)cc1 | 27000 nM | 
18 | 1100 nM | N=C(N)c1ccc(-c2cnc(-c3ccc(C(=N)N)cc3)nc2)cc1 | 41000 nM | 
19 |  | N=C(N)c1cnc(-c2ccc(-c3cnc(C(=N)N)cn3)cc2)cn1 | 47000 nM | 
